The term MIC denotes the smallest concentration in the dilution series that meets the test's criterion for growth inhibition. As a reminder, the IC50 is the concentration needed to halve the response being measured. Low readings indicate greater potency in that assay, high ones weaker potency in that assay.

The structures appear in SMILES notation. Values after ≈ are worked out from the molar mass of the structure shown.

Sequence of DNA gyrase (Staphylococcus aureus) (P0A0K8 2-644 limits assumed): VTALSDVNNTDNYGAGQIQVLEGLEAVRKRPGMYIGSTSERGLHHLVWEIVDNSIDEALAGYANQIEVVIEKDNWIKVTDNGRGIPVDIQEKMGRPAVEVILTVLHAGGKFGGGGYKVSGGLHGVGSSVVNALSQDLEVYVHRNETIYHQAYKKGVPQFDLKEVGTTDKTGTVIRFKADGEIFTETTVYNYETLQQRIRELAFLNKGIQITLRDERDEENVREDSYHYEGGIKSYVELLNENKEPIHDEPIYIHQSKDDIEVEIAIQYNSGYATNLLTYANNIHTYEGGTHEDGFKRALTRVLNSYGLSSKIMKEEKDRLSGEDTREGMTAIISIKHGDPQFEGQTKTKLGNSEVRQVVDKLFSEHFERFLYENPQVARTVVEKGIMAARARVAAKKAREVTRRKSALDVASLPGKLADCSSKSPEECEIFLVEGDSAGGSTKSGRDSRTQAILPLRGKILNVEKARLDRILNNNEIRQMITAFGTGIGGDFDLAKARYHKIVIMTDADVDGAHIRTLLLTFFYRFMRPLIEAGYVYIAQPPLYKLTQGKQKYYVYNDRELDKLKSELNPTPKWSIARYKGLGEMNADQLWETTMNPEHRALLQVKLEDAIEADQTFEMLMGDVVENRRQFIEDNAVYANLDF
Sequence of DNA gyrase (Staphylococcus aureus) (P20831 whole entry partner): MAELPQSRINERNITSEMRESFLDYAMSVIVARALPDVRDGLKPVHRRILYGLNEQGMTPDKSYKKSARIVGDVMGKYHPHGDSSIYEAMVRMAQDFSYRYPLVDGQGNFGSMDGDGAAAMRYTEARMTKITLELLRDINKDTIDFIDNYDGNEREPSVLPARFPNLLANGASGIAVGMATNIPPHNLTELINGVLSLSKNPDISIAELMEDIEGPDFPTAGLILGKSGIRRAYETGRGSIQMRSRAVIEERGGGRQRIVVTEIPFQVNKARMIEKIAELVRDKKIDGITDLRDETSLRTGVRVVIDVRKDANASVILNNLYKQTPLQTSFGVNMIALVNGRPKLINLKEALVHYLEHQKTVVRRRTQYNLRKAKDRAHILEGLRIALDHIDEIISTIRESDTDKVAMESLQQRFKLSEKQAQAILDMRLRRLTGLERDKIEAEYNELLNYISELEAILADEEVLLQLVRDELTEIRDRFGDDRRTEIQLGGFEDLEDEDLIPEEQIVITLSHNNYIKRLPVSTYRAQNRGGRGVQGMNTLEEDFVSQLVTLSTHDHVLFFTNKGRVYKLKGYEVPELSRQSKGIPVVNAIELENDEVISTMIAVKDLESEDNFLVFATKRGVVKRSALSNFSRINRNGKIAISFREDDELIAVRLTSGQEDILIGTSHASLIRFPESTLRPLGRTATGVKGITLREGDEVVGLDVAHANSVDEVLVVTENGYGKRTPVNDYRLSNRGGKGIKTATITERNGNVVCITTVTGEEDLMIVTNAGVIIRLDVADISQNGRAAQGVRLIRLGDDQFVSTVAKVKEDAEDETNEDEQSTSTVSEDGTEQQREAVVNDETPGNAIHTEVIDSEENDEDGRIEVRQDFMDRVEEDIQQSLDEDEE
Sequence of DNA gyrase (Staphylococcus aureus, UniProt P0A0K8+P20831) (P0A0K8 whole entry): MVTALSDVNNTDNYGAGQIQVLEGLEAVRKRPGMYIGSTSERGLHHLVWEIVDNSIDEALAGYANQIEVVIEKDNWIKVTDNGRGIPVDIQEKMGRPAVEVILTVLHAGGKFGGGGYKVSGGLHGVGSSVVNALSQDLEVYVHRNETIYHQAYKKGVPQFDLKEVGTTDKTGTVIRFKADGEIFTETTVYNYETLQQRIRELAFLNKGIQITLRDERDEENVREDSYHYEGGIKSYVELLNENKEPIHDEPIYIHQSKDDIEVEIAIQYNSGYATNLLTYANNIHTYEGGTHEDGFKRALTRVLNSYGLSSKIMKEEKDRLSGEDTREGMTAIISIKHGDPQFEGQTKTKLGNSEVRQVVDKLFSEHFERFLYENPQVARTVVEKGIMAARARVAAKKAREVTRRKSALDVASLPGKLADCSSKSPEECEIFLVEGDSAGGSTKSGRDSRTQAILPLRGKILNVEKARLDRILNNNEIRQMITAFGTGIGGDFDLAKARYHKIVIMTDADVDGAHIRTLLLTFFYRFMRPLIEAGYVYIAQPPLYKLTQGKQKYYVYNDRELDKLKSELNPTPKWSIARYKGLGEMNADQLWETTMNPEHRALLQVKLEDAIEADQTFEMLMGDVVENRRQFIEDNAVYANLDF
Sequence of DNA gyrase (Staphylococcus aureus, UniProt P0A0K8+P20831) (P20831 whole entry): as the sequence (P20831 whole entry partner) above

The first assay addresses Topoisomerase IV (Staphylococcus aureus) (UniProt P0C1U9+P0C1S7). Briefly: Inhibition of Staphylococcus aureus DNA topoisomerase 4 assessed as enzyme residual activity at 10 uM using supercoiled pNO1 plasmid DNA as substrate incubated for 30 mins by fluorescence assay relative to control. It counts as protein-complex assay.
On to `CCOC(=O)C(=O)Nc1nc2ccc(NC(=O)c3[nH]c(C)c(Cl)c3Cl)cc2s1`, for which the Activity was 100%.

Turning to `Cc1[nH]c(C(=O)Nc2nc3ccc(NC(=O)CNC(=O)OC(C)(C)C)cc3s2)c(Cl)c1Cl`, the Activity came out at 100%.

As for `COC(=O)CC(=O)Nc1nc2ccc(NC(=O)c3[nH]c(C)c(Cl)c3Cl)cc2s1`, the Activity stood at 48%.

Consider `Cc1[nH]c(C(=O)Nc2nc3ccc(NC(=O)CN)cc3s2)c(Cl)c1Cl`, for which the Activity came to 100%.

Regarding `CCOC(=O)C(=O)Nc1ccc2nc(NC(=O)c3[nH]c(C)c(Cl)c3Cl)sc2c1`, the Activity came out at 100%.

Another assay deals with Escherichia coli. Briefly: Antibacterial activity against efflux pump defective Escherichia coli JW5503 harbouring tolC mutant assessed as minimum inhibitory concentration required for >=90% inhibition of bacterial growth measured after 24 hrs by broth microdilution method. It counts as functional. In general terms: In broth dilution the organism is exposed to a series of concentrations in liquid medium.
In the case of `CCOC(=O)C(=O)Nc1nc2ccc(NC(=O)c3[nH]c(C)c(Cl)c3Cl)cc2s1`, the MIC was greater than 50 µM.

On to `Cc1[nH]c(C(=O)Nc2nc3ccc(NC(=O)CNC(=O)OC(C)(C)C)cc3s2)c(Cl)c1Cl`, for which the MIC stood at 0.78 µM (≈ 0.389 µg/mL).

As for `COC(=O)CC(=O)Nc1nc2ccc(NC(=O)c3[nH]c(C)c(Cl)c3Cl)cc2s1`, the MIC was found to be 1.56 µM (≈ 0.688 µg/mL).

As for `Cc1[nH]c(C(=O)Nc2nc3ccc(NC(=O)CN)cc3s2)c(Cl)c1Cl`, the MIC is 3.13 µM (≈ 1.25 µg/mL).

On to `CCOC(=O)C(=O)Nc1ccc2nc(NC(=O)c3[nH]c(C)c(Cl)c3Cl)sc2c1`, for which the MIC was 50 µM (≈ 22.1 µg/mL).

The subject of the next assay is Escherichia coli. Nature of the assay: Antibacterial activity against Escherichia coli ATCC 25922 assessed as minimum inhibitory concentration required for >=90% inhibition of bacterial growth measured after 24 hrs by broth microdilution method. It counts as functional. The essentials:
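Cation-adjusted Mueller Hinton broth culture grown 16-20 h at 37°C with 100 rpm shaking. CLSI broth microdilution at a final inoculum of 5×10^5 CFU/mL, 8 concentrations from […], incubated 24 h at 37°C. A620 read and growth inhibition expressed as % of untreated controls. Ciprofloxacin positive control on every plate; n = 3.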
Take `CCOC(=O)C(=O)Nc1nc2ccc(NC(=O)c3[nH]c(C)c(Cl)c3Cl)cc2s1`: the MIC was greater than 50 µM.

With `Cc1[nH]c(C(=O)Nc2nc3ccc(NC(=O)CNC(=O)OC(C)(C)C)cc3s2)c(Cl)c1Cl`, the MIC is greater than 50 µM.

Regarding `COC(=O)CC(=O)Nc1nc2ccc(NC(=O)c3[nH]c(C)c(Cl)c3Cl)cc2s1`, the MIC is greater than 50 µM.

Consider `Cc1[nH]c(C(=O)Nc2nc3ccc(NC(=O)CN)cc3s2)c(Cl)c1Cl`, for which the MIC is greater than 50 µM.

With `CCOC(=O)C(=O)Nc1ccc2nc(NC(=O)c3[nH]c(C)c(Cl)c3Cl)sc2c1`, the MIC is greater than 50 µM.

A further assay has as its system Staphylococcus aureus. Nature of the assay: Antibacterial activity against Staphylococcus aureus ATCC 29213 assessed as minimum inhibitory concentration required for >=90% inhibition of bacterial growth measured after 24 hrs by broth microdilution method. It counts as functional. In outline: (§1)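 Strains were grown from cation-adjusted Mueller-Hinton agar slants into cation-adjusted MH broth at 37°C for 16-20 h at 100 rpm. Broth microdilution followed CLSI guidelines, with a final inoculum of 5×10^5 CFU/mL mixed 1:1 with compound in MH broth and incubated for 24 h at 37°C. Growth was read as A620 and expressed as percentage inhibition relative to untreated controls. Each plate included a ciprofloxacin positive control.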
On to `CCOC(=O)C(=O)Nc1nc2ccc(NC(=O)c3[nH]c(C)c(Cl)c3Cl)cc2s1`, for which the MIC was greater than 50 µM.

Regarding `Cc1[nH]c(C(=O)Nc2nc3ccc(NC(=O)CNC(=O)OC(C)(C)C)cc3s2)c(Cl)c1Cl`, the minimal inhibitory concentration (MIC) is greater than 50 µM.

As to `COC(=O)CC(=O)Nc1nc2ccc(NC(=O)c3[nH]c(C)c(Cl)c3Cl)cc2s1`, the MIC was greater than 50 µM.

As to `Cc1[nH]c(C(=O)Nc2nc3ccc(NC(=O)CN)cc3s2)c(Cl)c1Cl`, the MIC stood at 25 µM (≈ 9.96 µg/mL).

`CCOC(=O)C(=O)Nc1ccc2nc(NC(=O)c3[nH]c(C)c(Cl)c3Cl)sc2c1`: the MIC is greater than 50 µM.

The target of a further assay is DNA gyrase (Escherichia coli, UniProt P0AES4+P0AES6). Nature of the assay: Inhibition of Escherichia coli DNA gyrase using relaxed pNO1 plasmid DNA as substrate incubated for 30 mins by fluorescence assay. Type of assay: protein-complex assay.
`CCOC(=O)C(=O)Nc1nc2ccc(NC(=O)c3[nH]c(C)c(Cl)c3Cl)cc2s1` yielded an IC50 of 0.29 µM.

In the case of `Cc1[nH]c(C(=O)Nc2nc3ccc(NC(=O)CNC(=O)OC(C)(C)C)cc3s2)c(Cl)c1Cl`, the IC50 was determined as 0.029 µM.

With `COC(=O)CC(=O)Nc1nc2ccc(NC(=O)c3[nH]c(C)c(Cl)c3Cl)cc2s1`, the IC50 was determined as 0.2 µM.

In turn, `Cc1[nH]c(C(=O)Nc2nc3ccc(NC(=O)CN)cc3s2)c(Cl)c1Cl` came in with an IC50 of 0.28 µM.

On to `CCOC(=O)C(=O)Nc1ccc2nc(NC(=O)c3[nH]c(C)c(Cl)c3Cl)sc2c1`, for which the IC50 was 0.048 µM.

The test system of another assay is Escherichia coli. Briefly: Antibacterial activity against outer membrane impaired Escherichia coli JD17464 harboring lpxC mutant assessed as minimum inhibitory concentration required for >=90% inhibition of bacterial growth measured after 24 hrs by broth microdilution method. Type of assay: functional.
As for `CCOC(=O)C(=O)Nc1nc2ccc(NC(=O)c3[nH]c(C)c(Cl)c3Cl)cc2s1`, the MIC was greater than 50 µM.

`Cc1[nH]c(C(=O)Nc2nc3ccc(NC(=O)CNC(=O)OC(C)(C)C)cc3s2)c(Cl)c1Cl`: the MIC was greater than 50 µM.

For `COC(=O)CC(=O)Nc1nc2ccc(NC(=O)c3[nH]c(C)c(Cl)c3Cl)cc2s1`, the MIC is greater than 50 µM.

For `Cc1[nH]c(C(=O)Nc2nc3ccc(NC(=O)CN)cc3s2)c(Cl)c1Cl`, the MIC was greater than 50 µM.

With `CCOC(=O)C(=O)Nc1ccc2nc(NC(=O)c3[nH]c(C)c(Cl)c3Cl)sc2c1`, the MIC was greater than 50 µM.

The subject of the next assay is Enterococcus faecalis. Briefly: Antibacterial activity against Enterococcus faecalis ATCC 29212 assessed as minimum inhibitory concentration required for >=90% inhibition of bacterial growth after 24 hrs by broth microdilution method. It counts as functional. In outline: as §1
As for `CCOC(=O)C(=O)Nc1nc2ccc(NC(=O)c3[nH]c(C)c(Cl)c3Cl)cc2s1`, the MIC was greater than 50 µM.

Take `Cc1[nH]c(C(=O)Nc2nc3ccc(NC(=O)CNC(=O)OC(C)(C)C)cc3s2)c(Cl)c1Cl`: the minimum inhibitory concentration (MIC) came to 3.13 µM (≈ 1.56 µg/mL).

Take `COC(=O)CC(=O)Nc1nc2ccc(NC(=O)c3[nH]c(C)c(Cl)c3Cl)cc2s1`: the MIC is greater than 50 µM.

In the case of `Cc1[nH]c(C(=O)Nc2nc3ccc(NC(=O)CN)cc3s2)c(Cl)c1Cl`, the MIC amounted to 6.25 µM (≈ 2.49 µg/mL).

`CCOC(=O)C(=O)Nc1ccc2nc(NC(=O)c3[nH]c(C)c(Cl)c3Cl)sc2c1`: the MIC is greater than 50 µM.

The test system of another assay is Pseudomonas aeruginosa. Nature of the assay: Antibacterial activity against Pseudomonas aeruginosa ATCC 27853 assessed as minimum inhibitory concentration required for >=90% inhibition of bacterial growth measured after 24 hrs by broth microdilution method. Type of assay: functional. In outline:
as §1
For `CCOC(=O)C(=O)Nc1nc2ccc(NC(=O)c3[nH]c(C)c(Cl)c3Cl)cc2s1`, the MIC is greater than 50 µM.

For `Cc1[nH]c(C(=O)Nc2nc3ccc(NC(=O)CNC(=O)OC(C)(C)C)cc3s2)c(Cl)c1Cl`, the MIC was greater than 50 µM.

`COC(=O)CC(=O)Nc1nc2ccc(NC(=O)c3[nH]c(C)c(Cl)c3Cl)cc2s1`: the MIC was greater than 50 µM.

Turning to `Cc1[nH]c(C(=O)Nc2nc3ccc(NC(=O)CN)cc3s2)c(Cl)c1Cl`, the MIC was greater than 50 µM.

As for `CCOC(=O)C(=O)Nc1ccc2nc(NC(=O)c3[nH]c(C)c(Cl)c3Cl)sc2c1`, the MIC is greater than 50 µM.

In another assay the test system is Escherichia coli. Nature of the assay: Inhibition of Escherichia coli DNA topoisomerase 4 assessed as enzyme residual activity at 10 uM using supercoiled pNO1 plasmid DNA as substrate incubated for 30 mins by fluorescence assay relative to control.
As to `CCOC(=O)C(=O)Nc1nc2ccc(NC(=O)c3[nH]c(C)c(Cl)c3Cl)cc2s1`, the Activity was 100%.

With `Cc1[nH]c(C(=O)Nc2nc3ccc(NC(=O)CNC(=O)OC(C)(C)C)cc3s2)c(Cl)c1Cl`, the Activity came to 60%.

For `COC(=O)CC(=O)Nc1nc2ccc(NC(=O)c3[nH]c(C)c(Cl)c3Cl)cc2s1`, the Activity amounted to 100%.

As for `Cc1[nH]c(C(=O)Nc2nc3ccc(NC(=O)CN)cc3s2)c(Cl)c1Cl`, the Activity is 100%.

For the compound `CCOC(=O)C(=O)Nc1ccc2nc(NC(=O)c3[nH]c(C)c(Cl)c3Cl)sc2c1`, the Activity is 100%.

Another assay concerns the target DNA gyrase (Staphylococcus aureus, UniProt P0A0K8+P20831). Nature of the assay: Inhibition of Staphylococcus aureus DNA gyrase using relaxed pNO1 plasmid DNA as substrate incubated for 30 mins by fluorescence assay. It counts as protein-complex assay.
`Cc1[nH]c(C(=O)Nc2nc3ccc(NC(=O)CNC(=O)OC(C)(C)C)cc3s2)c(Cl)c1Cl` displayed an IC50 of 0.26 µM. In other words, the sub-micromolar range.

`Cc1[nH]c(C(=O)Nc2nc3ccc(NC(=O)CN)cc3s2)c(Cl)c1Cl` gave an IC50 of 0.38 µM.

The next assay addresses DNA gyrase (Staphylococcus aureus) (UniProt P0A0K8+P20831). Briefly: Inhibition of Staphylococcus aureus DNA gyrase assessed as enzyme residual activity at 10 uM using relaxed pNO1 plasmid DNA as substrate incubated for 30 mins by fluorescence assay relative to control. It counts as protein-complex assay.
As for `CCOC(=O)C(=O)Nc1nc2ccc(NC(=O)c3[nH]c(C)c(Cl)c3Cl)cc2s1`, the Activity is 69%.

`COC(=O)CC(=O)Nc1nc2ccc(NC(=O)c3[nH]c(C)c(Cl)c3Cl)cc2s1`: the Activity was 59%.

`CCOC(=O)C(=O)Nc1ccc2nc(NC(=O)c3[nH]c(C)c(Cl)c3Cl)sc2c1`: the Activity was 100%.

These data come from ChEMBL document CHEMBL4665899, “Exploring the Chemical Space of Benzothiazole-Based DNA Gyrase B Inhibitors” (ACS Med Chem Lett, 2020).
